Assay results taken from ChEMBL document CHEMBL3414565, “Discovery of novel AHLs as potent antiproliferative agents” (Eur J Med Chem, 2015).

Assays:
Format in all cases: functional, cell-based
[1] = Cytotoxicity against human EC9706 cells after 72 hrs by MTT assay; details: EC9706, 72 h
How it was run: (§1)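 Cells were grown in RPMI1640 and seeded at 5 × 10^3 cells/well, then left 24 h at 37 °C. Medium was replaced with fresh medium holding a range of compound concentrations, from 10 mM DMSO stocks with final DMSO at most 0.1%. Exposure lasted 72 h. MTT (5 mg/mL) was added for 4 h at 37 °C, formazan was dissolved in DMSO and A570 was read. IC50 came from dose-response curves as mean ± SD of three independent experiments.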

SMMC-7721 = experiment: Cytotoxicity against human SMMC7721 cells after 72 hrs by MTT assay; details: SMMC-7721, 72 h; how it was run: as §1
MCF7 = experiment: Cytotoxicity against human MCF7 cells after 72 hrs by MTT assay; details: MCF7, 72 h; how it was run: as §1
MGC-803 = experiment: Cytotoxicity against human MGC803 cells after 72 hrs by MTT assay; details: MGC-803, 72 h; how it was run: as §1

SMILES	IC50 [1]	IC50 (SMMC-7721)	IC50 (MCF7)	IC50 (MGC-803)
O=C(CSC(=S)N[C@H]1CCOC1=O)Nc1ccc(C(=O)/C=C/c2ccccc2)cc1	44.9 µM	> 128 µM	44.3 µM	24.8 µM
Cc1cccc(NC(=O)CSC(=S)N[C@H]2CCOC2=O)c1C	> 128 µM	42.1 µM	> 128 µM	
O=C(CSC(=S)N[C@H]1CCOC1=O)Nc1ccc(Cl)cc1	> 128 µM	> 128 µM	50.3 µM	
CCCCCCCCCCCCCCSC(=S)N[C@H]1CCOC1=O	66.2 µM	56.8 µM	30.5 µM	
O=C(CCl)Nc1ccc(C(=O)/C=C/c2ccc(F)cc2)cc1	8.6 µM	15.1 µM	5.47 µM	4.68 µM
O=C(CSC(=S)N[C@H]1CCOC1=O)Nc1cccc(C(F)(F)F)c1	79.7 µM	> 128 µM	3.13 µM	17.9 µM
COc1cccc(/C=C/C(=O)c2ccc(NC(=O)CCl)cc2)c1	5.97 µM	10.3 µM	3.02 µM	2.91 µM
CCCCCCSC(=S)N[C@H]1CCOC1=O	> 128 µM	> 128 µM	> 128 µM	> 128 µM
O=C(CCl)Nc1ccc(C(=O)/C=C/c2cccc(Cl)c2)cc1	5.56 µM	7.76 µM	5.34 µM	2.01 µM
O=C(CSC(=S)N[C@H]1CCOC1=O)Nc1ccc(C(=O)/C=C/c2cccc(Cl)c2)cc1	32.5 µM	39.1 µM	11.6 µM	15.6 µM
O=C(CSC(=S)N[C@H]1CCOC1=O)Nc1ccc(Br)cc1	67.4 µM	28.3 µM	66.5 µM	
CCSC(=S)N[C@H]1CCOC1=O	> 128 µM	> 128 µM	> 128 µM	> 128 µM
O=C(CSC(=S)N[C@H]1CCOC1=O)Nc1ccc(C(=O)/C=C/c2ccc(F)cc2)cc1	46.1 µM	> 128 µM	83.7 µM	45.7 µM
O=C(CCl)Nc1ccc(C(=O)/C=C/c2ccccc2Cl)cc1	6.98 µM	11.1 µM	5.26 µM	2.75 µM
O=C(CCl)Nc1ccc(C(=O)/C=C/c2ccc([N+](=O)[O-])cc2)cc1	3.67 µM	9.06 µM	3.91 µM	2.35 µM
O=C(CSC(=S)N[C@H]1CCOC1=O)Nc1ccccc1F	> 128 µM	> 128 µM	28.6 µM	
CCCCSC(=S)N[C@H]1CCOC1=O	> 128 µM	> 128 µM	> 128 µM	> 128 µM
O=C(CCl)Nc1ccc(C(=O)/C=C/c2ccc(F)c(F)c2)cc1	4.63 µM	5.96 µM	2.29 µM	3.19 µM
COc1cc(/C=C/C(=O)c2ccc(NC(=O)CCl)cc2)cc(OC)c1OC	2.73 µM	3 µM	1.32 µM	1.72 µM
Cc1cccc(NC(=O)CSC(=S)N[C@H]2CCOC2=O)c1	> 128 µM	> 128 µM	63.2 µM	36.6 µM
O=C(CCl)Nc1ccc(C(=O)/C=C/c2ccc(Br)cc2)cc1	10.1 µM	13.3 µM	4.64 µM	6.05 µM
CCCCCCCCCCCCSC(=S)N[C@H]1CCOC1=O	58.3 µM	50.3 µM	61.1 µM	
O=C(CSC(=S)N[C@H]1CCOC1=O)Nc1ccc(C(=O)/C=C/c2ccc([N+](=O)[O-])cc2)cc1	> 128 µM	> 128 µM	2.67 µM	29.4 µM

SMILES	IC50 [1]	IC50 (SMMC-7721)	IC50 (MCF7)	IC50 (MGC-803)
CCOC(=O)c1ccc(NC(=O)CSC(=S)N[C@H]2CCOC2=O)cc1	112 µM	64.9 µM	60.2 µM	21.7 µM
O=C(CSC(=S)N[C@H]1CCOC1=O)Nc1cccc(Cl)c1	107 µM	> 128 µM	46.6 µM	21.8 µM
Cc1ccc(/C=C/C(=O)c2ccc(NC(=O)CCl)cc2)cc1	7.15 µM	22.9 µM	9.18 µM	3.6 µM
O=C(CSC(=S)N[C@H]1CCOC1=O)Nc1ccccc1Cl	> 128 µM	49.9 µM	90.8 µM	31.9 µM
CSC(=S)N[C@H]1CCOC1=O	> 128 µM	> 128 µM	> 128 µM	> 128 µM
O=C(CSC(=S)N[C@H]1CCOC1=O)Nc1ccc(O)cc1	> 128 µM	> 128 µM	> 128 µM	80 µM
O=C(CCl)Nc1ccc(C(=O)/C=C/c2ccc(Cl)cc2)cc1	8.34 µM	8.16 µM	4.1 µM	4.96 µM
O=c1[nH]cc(F)c(=O)[nH]1 [FLUOROURACIL]	15.7 µM	20.4 µM	12.2 µM	10.7 µM
O=C(CSC(=S)N[C@H]1CCOC1=O)Nc1cccc([N+](=O)[O-])c1	> 128 µM	> 128 µM	5.46 µM	58.9 µM
O=C(CSC(=S)N[C@H]1CCOC1=O)Nc1ccc(C(=O)/C=C/c2ccc(Cl)cc2)cc1	38.9 µM	> 128 µM	20.2 µM	6.9 µM
O=C(CSC(=S)N[C@H]1CCOC1=O)Nc1ccc(Cl)cc1Cl	> 128 µM	> 128 µM	29.2 µM	48.5 µM
O=C(CSC(=S)N[C@H]1CCOC1=O)Nc1ccccc1	> 128 µM	> 128 µM	> 128 µM	39.7 µM
O=C(CSC(=S)N[C@H]1CCOC1=O)Nc1ccc(F)cc1	67.1 µM	> 128 µM	5.83 µM	37.6 µM
O=C(CCl)Nc1ccc(C(=O)/C=C/c2ccccc2)cc1	6.37 µM	12.6 µM	2.48 µM	6.94 µM
COc1ccc(NC(=O)CSC(=S)N[C@H]2CCOC2=O)cc1	> 128 µM	> 128 µM	> 128 µM	62.1 µM
CCCCc1ccc(NC(=O)CSC(=S)N[C@H]2CCOC2=O)cc1	44.2 µM	27.3 µM	40.2 µM	20.5 µM
CCCCCCCCSC(=S)N[C@H]1CCOC1=O	> 128 µM	65 µM	> 128 µM	> 128 µM
CC(=O)c1ccc(NC(=O)CSC(=S)N[C@H]2CCOC2=O)cc1	> 128 µM	> 128 µM	> 128 µM	99.4 µM
O=C(CSC(=S)N[C@H]1CCOC1=O)Nc1ccc(C(=O)/C=C/c2ccc(Br)cc2)cc1	91.2 µM	18 µM	18.7 µM	19.6 µM
O=C(CCl)Nc1ccc(C(=O)/C=C/C=C/c2ccccc2)cc1	10.7 µM	36.7 µM	4.59 µM	5.97 µM
CCCCCCCCCC(=O)CC(=O)N[C@H]1CCOC1=O	> 128 µM	> 128 µM	37.3 µM	102 µM
Cc1ccc(NC(=O)CSC(=S)N[C@H]2CCOC2=O)cc1	93.9 µM	32.7 µM	33.5 µM	44.3 µM
